The target of experiment [1] is T1, Calpain-1 catalytic subunit (Homo sapiens) (UniProt P07384).
T1 sequence (whole entry): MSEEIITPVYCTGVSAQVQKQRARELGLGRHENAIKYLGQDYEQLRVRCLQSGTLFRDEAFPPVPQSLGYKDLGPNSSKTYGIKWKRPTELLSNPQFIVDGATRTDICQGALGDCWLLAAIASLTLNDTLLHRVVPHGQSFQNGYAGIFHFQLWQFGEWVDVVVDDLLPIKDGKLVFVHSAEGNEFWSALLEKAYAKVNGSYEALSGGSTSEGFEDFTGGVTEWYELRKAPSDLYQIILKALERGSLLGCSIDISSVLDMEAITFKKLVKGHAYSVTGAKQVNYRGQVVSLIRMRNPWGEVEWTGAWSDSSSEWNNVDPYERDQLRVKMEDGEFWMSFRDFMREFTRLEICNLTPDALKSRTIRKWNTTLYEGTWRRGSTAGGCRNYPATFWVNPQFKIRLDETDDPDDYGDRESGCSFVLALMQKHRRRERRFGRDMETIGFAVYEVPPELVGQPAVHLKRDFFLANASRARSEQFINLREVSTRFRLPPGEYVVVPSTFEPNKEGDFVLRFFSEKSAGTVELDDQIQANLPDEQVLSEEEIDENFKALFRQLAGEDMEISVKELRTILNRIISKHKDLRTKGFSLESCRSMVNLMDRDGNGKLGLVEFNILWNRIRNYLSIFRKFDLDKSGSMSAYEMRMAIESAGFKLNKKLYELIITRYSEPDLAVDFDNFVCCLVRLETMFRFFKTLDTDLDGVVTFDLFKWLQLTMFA
Briefly: Second order rate constant for inactivation of recombinant human Calpain 1 was reported. The procedure, abridged:
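Started with 5 mM CaCl2 at ambient temperature. Fluorescence (ex 340/em 440 nm) was recorded continuously. kobs came from an exponential fit, and k2 from the kobs-vs-[I] slope with a (1+S/Km) correction.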

Experiment [2] has as its target T1, Calpain-1 catalytic subunit (Homo sapiens). Description: Percent inhibition of recombinant Calpain 1 after 5 min of incubation with 10 uM compound. The procedure, abridged:
(§1)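 Single-concentration test: 10 inhibitor, 5 min incubation, then percent inhibition of recombinant human calpain I activity measured by the fluorogenic Suc-Leu-Tyr-MNA assay (ex 340/em 440 nm) in Ca2+-initiated buffer at ambient temperature.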

The target of experiment [3] is Cathepsin B (Homo sapiens) (UniProt P07858). Description: Second order rate constant for inactivation of human liver cathepsin B was reported. Put shortly:
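Human liver cathepsin B inactivation was run by an analogous progress-curve method (substrate plus inhibitor) under published assay conditions. The second-order rate constant came from progress-curve analysis. Inhibitor was added as quickly as possible before measurement because of limited aqueous stability.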

Experiment [4] shares this target. Briefly: Ratio of second order rate constant of calpain I to that of cathepsinB.
The target is the same in experiment [5]. Briefly: Percent inhibition of recombinant calpain I after 5 min of incubation with 10 uM compound. The procedure, abridged: as §1

Residues, ends and D or L forms follow the SMILES beside them. *: point of attachment. Cbz = O=C(OCc1ccccc1)*; CH2F = FC*

Turning to `CC(C)CC(NC(=O)OCc1ccccc1)C(=O)NC(Cc1ccccc1)C(=O)CON1C(=O)CCC1=O` (stereo not given), in experiment [1], the K obs / 1 was 5800 M⁻¹ s⁻¹.

The inhibition is the percentage by which the read-out fell short of the control. Regarding `CC(C)CC(NC(=O)OCc1ccccc1)C(=O)NC(Cc1ccccc1)C(=O)CON1C(=O)c2ccccc2C1=O` (stereo not given), in experiment [2], the inhibition was 32%.

Turning to `CC(C)CC(NC(=O)OCc1ccccc1)C(=O)NC(Cc1ccccc1)C(=O)Cn1nnc2ccccc21` (stereo not given), the inhibition in experiment [2] was found to be 83%.

Regarding `CCC(NC(=O)C(CC(C)C)NC(=O)OCc1ccccc1)C(=O)COn1nnc2ccccc21` (stereo not given), the K obs / 1 amounted to 63000 M⁻¹ s⁻¹ in experiment [1] and 443000 M⁻¹ s⁻¹ in experiment [3]. In addition, the Ratio in experiment [4] worked out at 0.14.

Turning to `CC(C)CC(NC(=O)OCc1ccccc1)C(=O)NC(Cc1ccccc1)C(=O)CON1C(=O)C2C3C=CC(C3)C2C1=O` (stereo not given), the K obs / 1 in experiment [1] was 1000 M⁻¹ s⁻¹; in experiment [3] it was 6900 M⁻¹ s⁻¹. In addition, the Ratio in experiment [4] was 0.14.

Turning to `CC(C)CC(NC(=O)OCc1ccccc1)C(=O)NC(Cc1ccccc1)C(=O)CF` (stereo not drawn) (Cbz-Leu-Phe-CH2F; configuration not given here), the K obs / 1 in experiment [1] came to 136000 M⁻¹ s⁻¹; in experiment [3] it was 300 M⁻¹ s⁻¹. The Ratio in experiment [4] worked out at 454.

In the case of `CC(C)CC(NC(=O)OCc1ccccc1)C(=O)NC(Cc1ccccc1)C(=O)COn1nnc2ccccc21` (stereo in doubt; 1d), the K obs / 1 stood at 320000 M⁻¹ s⁻¹ in experiment [1] and 118000 M⁻¹ s⁻¹ in experiment [3]. In addition, the Ratio in experiment [4] came out at 2.7.

Turning to `CC(C)CC(NC(=O)OCc1ccccc1)C(=O)NC(CC(C)C)C(=O)NC(Cc1ccccc1)C(=O)COn1nnc2ccccc21` (stereo not given), the K obs / 1 in experiment [1] worked out at 524000 M⁻¹ s⁻¹. Also, the inhibition in experiment [5] turned out to be 32%.

Take `CC(C)CC(NC(=O)OCc1ccccc1)C(=O)NC(Cc1ccccc1)C(=O)COn1nnc2cccnc21` (stereo not given): the K obs / 1 in experiment [1] was found to be 184000 M⁻¹ s⁻¹; in experiment [3] it was 107000 M⁻¹ s⁻¹. Further, the Ratio in experiment [4] came out at 1.7.

These data come from ChEMBL document CHEMBL1133143, “Calpain inhibitors based on the quiescent affinity label concept: high rates of calpain inactivation with leaving groups derived from N-hydroxy peptide coupling reagents” (Bioorg Med Chem Lett, 2000).
